In ChEMBL document CHEMBL5316280, “Development of N-(1-Adamantyl)benzamides as Novel Anti-Inflammatory Multitarget Agents Acting as Dual Modulators of the Cannabinoid CB2 Receptor and Fatty Acid Amide Hydrolase” (J Med Chem, 2023):
Activity calls are given as the source filed them. The rule behind the calls is not given here.

Experiments:
THP-1 [1] = assay: Antiinflammatory activity in human THP-1 monocytes assessed as increase in IL-10 level incubated for 24 hrs by ELISA based qRT-PCR analysis; type: functional, cell-based
Procedure, shortened: (§1)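 THP-1 cells were seeded at 1 x 10⁵ cells/ml for 48 h. For macrophages, cells were differentiated with 0.01 µM PMA for 48 h; monocytes received no PMA. Cells were then given 24 h with or without 10 µg/ml LPS, plus ligands alone or with the CB2R inverse agonist JTE907 (10 µM). Cytokines were measured in 5 µL supernatant (from 1 x 10⁴ cells) by ProQuantum immunoassay, read as pg/ml from kit titration curves; n=3.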

Cannabinoid receptor 2 [2] = biological target: T1, Cannabinoid receptor 2 (Homo sapiens, UniProt P34972); assay: Agonist activity at human CB2 receptor overexpressed in CHO-K1 cells assessed as cAMP level incubated for 30 mins by luminescence based assay; type: functional, cell-based
Procedure, shortened: (§2)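 CHO-K1 cells overexpressing human CB2R were plated at 30 000 cells/well and held overnight at 37 °C, 5% CO2. Test samples were added as dose–response solutions with NKH-477 to stimulate adenylate cyclase, then incubated 30 min at 37 °C. cAMP was detected by luminescence after cell lysis. Values were normalized to NKH-477 alone as 100% response. Three independent experiments were run in triplicate.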

THP-1 [3] = assay: Antiinflammatory activity in human THP-1 monocytes assessed as decrease in IL-1beta level incubated for 24 hrs in presence of […] by ELISA based qRT-PCR analysis; type: functional, cell-based; procedure, shortened: as §1
Cannabinoid receptor 2 [4] = biological target: T1, Cannabinoid receptor 2; assay: Displacement of [3H]CP55940 from recombinant human CB2 receptor expressed in HEK293 cell membrane incubated for 90 mins by beta scintillation counter method; type: cell membranes
Procedure, shortened: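 HEK293 membranes stably expressing human CB2 (50 µg protein/well) competed with 0.2 nM [3H]-CP55,940 (final) against test compound at 10⁻¹²–10⁻⁵ M in Tris-HCl 50 mM, EGTA 2.5 mM, MgCl₂ 5 mM, 0.1% fatty-acid-free BSA, pH 7.4; 90 min at 30 °C. Nonspecific binding defined with 10 µM GW405833.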

THP-1 [5] = assay: Antiinflammatory activity in human THP-1 macrophages assessed as decrease in IL-6 level incubated for 24 hrs by ELISA based qRT-PCR analysis; type: functional, cell-based; procedure, shortened: as §1
THP-1 [6] = assay: Antiinflammatory activity in human THP-1 macrophages assessed as decrease in IL-1beta level incubated for 24 hrs in presence of […] by ELISA based qRT-PCR analysis; type: functional, cell-based; procedure, shortened: as §1
THP-1 [7] = assay: Antiinflammatory activity in human THP-1 monocytes assessed as decrease in IL-6 level incubated for 24 hrs by ELISA based qRT-PCR analysis; type: functional, cell-based; procedure, shortened: as §1
THP-1 [8] = assay: Antiinflammatory activity in human THP-1 macrophages assessed as decrease in IFNgamma level incubated for 24 hrs in presence of […] by ELISA based qRT-PCR analysis; type: functional, cell-based; procedure, shortened: as §1
THP-1 [9] = assay: Antiinflammatory activity in human THP-1 monocytes assessed as decrease in IFNgamma level incubated for 24 hrs in presence of […] by ELISA based qRT-PCR analysis; type: functional, cell-based; procedure, shortened: as §1
THP-1 [10] = assay: Antiinflammatory activity in human THP-1 macrophages assessed as decrease in IL-1beta level incubated for 24 hrs by ELISA based qRT-PCR analysis; type: functional, cell-based; procedure, shortened: as §1
Cannabinoid receptor 1 = Cannabinoid receptor 1 (Homo sapiens, UniProt P21554); assay: […] human CB1 receptor in CHO cells incubated for 15 mins by plate reader analysis relative to control; type: cell-based
Procedure, shortened: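 CHO-CB1 C3 cells (human CB1) were seeded at 8000 cells/well in medium with dialyzed FBS and preincubated 15 min at 37 °C. Compounds or the CP55940 control were added for 15 min at 37 °C, then forskolin 10 µM for 5 min. cAMP was read by HTRF after 1 h at room temperature (λex 320 nm, λem 620-665 nm).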

Cannabinoid receptor 2 [11] = biological target: T1, Cannabinoid receptor 2; assay: Agonist activity at human CB2 receptor overexpressed in CHO-K1 cells assessed as cAMP level incubated for 30 mins by luminescence based assay relative to control; type: functional, cell-based; conditions: filed as agonist; procedure, shortened: as §2
THP-1 [12] = assay: Antiinflammatory activity in human THP-1 macrophages assessed as increase in IL-4 level incubated for 24 hrs by ELISA based qRT-PCR analysis; type: functional, cell-based; procedure, shortened: as §1
THP-1 [13] = assay: Antiinflammatory activity in human THP-1 monocytes assessed as decrease in TNFalpha level incubated for 24 hrs in presence of […] by ELISA based qRT-PCR analysis; type: functional, cell-based; procedure, shortened: as §1
THP-1 [14] = assay: Antiinflammatory activity in LPS-activated human THP-1 macrophages assessed as increase in IL-4 level incubated for 24 hrs by ELISA based qRT-PCR analysis; type: functional, cell-based; procedure, shortened: as §1
THP-1 [15] = assay: Antiinflammatory activity in LPS-activated human THP-1 macrophages assessed as increase in IL-10 level incubated for 24 hrs by ELISA based qRT-PCR analysis; type: functional, cell-based; procedure, shortened: as §1
THP-1 [16] = assay: Antiinflammatory activity in LPS-activated human THP-1 monocytes assessed as decrease in IL-6 level incubated for 24 hrs by ELISA based qRT-PCR analysis; type: functional, cell-based; procedure, shortened: as §1

Cannabinoid receptor 1, sequence (P21554 whole entry): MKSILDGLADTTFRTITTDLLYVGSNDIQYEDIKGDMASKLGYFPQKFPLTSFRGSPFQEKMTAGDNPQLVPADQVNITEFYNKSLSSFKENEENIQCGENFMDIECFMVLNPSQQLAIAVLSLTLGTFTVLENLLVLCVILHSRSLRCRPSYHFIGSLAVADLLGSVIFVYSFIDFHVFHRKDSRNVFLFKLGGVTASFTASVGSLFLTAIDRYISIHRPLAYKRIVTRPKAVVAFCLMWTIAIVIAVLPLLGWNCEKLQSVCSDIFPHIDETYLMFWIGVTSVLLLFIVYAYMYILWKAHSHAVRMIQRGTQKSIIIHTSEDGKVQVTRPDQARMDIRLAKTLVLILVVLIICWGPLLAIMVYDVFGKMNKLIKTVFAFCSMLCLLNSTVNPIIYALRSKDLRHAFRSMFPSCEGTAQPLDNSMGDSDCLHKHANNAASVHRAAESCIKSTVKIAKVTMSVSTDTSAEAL
T1 sequence (P34972 whole entry): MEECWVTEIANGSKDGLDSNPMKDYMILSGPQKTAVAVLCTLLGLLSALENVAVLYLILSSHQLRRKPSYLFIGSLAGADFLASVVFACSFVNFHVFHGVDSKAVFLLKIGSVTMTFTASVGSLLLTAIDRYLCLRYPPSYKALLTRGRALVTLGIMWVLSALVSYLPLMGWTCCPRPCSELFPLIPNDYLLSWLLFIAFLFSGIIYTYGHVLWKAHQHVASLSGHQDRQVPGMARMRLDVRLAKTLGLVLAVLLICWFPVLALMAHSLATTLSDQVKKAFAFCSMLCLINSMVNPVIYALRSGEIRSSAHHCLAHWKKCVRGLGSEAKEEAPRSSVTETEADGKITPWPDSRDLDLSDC

| Compound | Activity (THP-1 [1]) | EC50 (Cannabinoid receptor 2 [2]) [nM] | Activity (THP-1 [3]) | Ki (Cannabinoid receptor 2 [4]) [nM] | Activity (THP-1 [5]) | Activity (THP-1 [6]) | Activity (THP-1 [7]) | Activity (THP-1 [8]) | Activity (THP-1 [9]) | Activity (THP-1 [10]) | Emax (Cannabinoid receptor 1) [%] | Emax (Cannabinoid receptor 2 [11]) [%] | Activity (THP-1 [12]) | Activity (THP-1 [13]) | Activity (THP-1 [14]) | Activity (THP-1 [15]) | Activity (THP-1 [16]) |
| --- | --- | --- | --- | --- | --- | --- | --- | --- | --- | --- | --- | --- | --- | --- | --- | --- | --- |
| CCCCCOc1ccccc1C(=O)NC12CC3CC(CC(C3)C1)C2 | Active | 86.9 | inactive | 10.8 | Active | inactive | inactive | inactive | inactive | Active | 100 | 95.3 | Active | inactive |  |  |  |
| O=C(NC12CC3CC(CC(C3)C1)C2)c1ccccc1OCc1ccccc1 | Active | 124 | inactive | 14.8 | inactive | inactive | inactive | inactive | inactive | Active | 100 | 96.3 | Active | inactive | inactive | inactive |  |
| O=C(NC12CC3CC(CC(C3)C1)C2)c1ccccc1OCC1CCCCC1 | Active | 283 | inactive | 20.1 | Active | inactive | Active | inactive | inactive | Active | 75 | 90.1 | Active | inactive |  |  | inactive |
